Assay results published in the RNAGym collection of RNA variant scans (doi:10.1126/science.aae0568).
This sample holds only a part of the variants without activity.

B1: tRNA (parent)
chain: GUUCCGUUGGCGUAAUGGUAACGCGUCUCCCUCCUAAGGAGAAGACUGCGGGUUCGAGUCCCGUACGGAACG

Variants of: B1
Assay: yeast fitness relative to wild type (ratio to wild type); higher = fitter; tRNA-Arg(CCU), competitive growth, 37 C, YPD
In short: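 Variants of the tRNA-Arg(CCU) gene, chemically synthesised with a 3% per-site mutation rate at 69 sites, were placed at the native genomic locus in Saccharomyces cerevisiae. The pooled strains were competed in YPD at 37°C for 24 hours in six parallel replicates. Gene amplicons from the start population and from each end population were read by 100-nucleotide paired-end sequencing. Darwinian fitness relative to wild type came from changes in genotype frequencies; genotypes needed ≥ 100 starting reads, and estimates < 0.5 were set to 0.5.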
For GUUCCGUUGGCGUAUUGGUAACGCGUCUCCCUCCAAAGGAGAGGACUGCGGGUUCGAGUCCCGUACCGAACG [A15U U35A A43G G67C], the yeast fitness was at most 0.5.
For GUUCCGUUGGCGUAUUGGUAACGCGUCUCCCUCCCAAGGAAAAGACUGCGGGUUCGAGUACCGUUCGGGACG [A15U U35C G41A C60A A65U A69G], the yeast fitness was 0.563.
Variant GUUCCGUUGGCGUAUUGGUAACGCGUCUCCCUCCUAAGGAGAAGACAGCGGGUUCGAAUCCCGUCCGGAACG [A15U U47A G58A A65C] has a yeast fitness of at most 0.5.
GUUCCGUUGGCGUAUUGGUAACGCGUCUCCCUCCUAAGGAGAAGACUGCGGGAUCGAGUCCCGUACGGAACG [A15U U53A] showed a yeast fitness of 0.648.
GUUCCGUUGGCGUAUUGGUAACGCGUCUCCCUCCUAAGGAGAAGACUGCGGGAUCGAGUCCCAUACGGAACG [A15U U53A G63A] gave a yeast fitness of at most 0.5.
With GUUCCGUUGGCGUAUUGGUAACGCGUCUCCCUCCUAAGGAGAAGACUGCGGGGUCGCGUCCCGUACGGUACG [A15U U53G A57C A69U] the yeast fitness was 0.625.
For GUUCCGUUGGCGUAUUGGUAACGCGUCUCCCUCCUAAGGAGAAGACUGCGGGUCCGAGUCCCGUACGGAACG [A15U U54C], the yeast fitness was 0.703.
Work on GUUCCGUUGGCGUAUUGGUAACGCGUCUCCCUCCUAAGGAGAAGACUGCGGGUGCGAGUCCCGUACGGAACG [A15U U54G] yielded a yeast fitness of 0.539.
GUUCCGUUGGCGUAUUGGUAACGCGUCUCCCUCCUAAGGAGAAGACUGCGGGUUCGAGUCCCGGACGGUACG [A15U U64G A69U] gave a yeast fitness of at most 0.5.
Work on GUUCCGUUGGCGUAAAGGUAACGCGUCUCCCUCCUAAGGAGAAGACUGCGGGUUCGAGUCCCGUACGGAACG [U16A] yielded a yeast fitness of 0.992.
In the case of GUUCCGUUGGCGUAAAGGUCAUGCGUCUCCCUUCUAAGGAGGAGACUGCGGGUUCGAGUCCCGUACGGAACG [U16A A20C C22U C33U A42G], the yeast fitness is reported as at most 0.5.
GUUCCGUUGGCGUAAAGGUCACGGGUCUCCCUGCUAAGGAGAAGACUGCGGGUUCGAGUCCCGUACGGAACG [U16A A20C C24G C33G] gave a yeast fitness of at most 0.5.
With GUUCCGUUGGCGUAAAGGUCACGCGUCUGCCUCCUAAGGAGAAGACUGCGGGUUCGAGUCCCAUACGCAACG [U16A A20C C29G G63A G68C] the yeast fitness was at most 0.5.
GUUCCGUUGGCGUAAAGGUGACGCGUCUCCCUCCUAAGGAGAAGACUGCGGGUUCGAGUCCCGUACGGAACG [U16A A20G] gave a yeast fitness of 0.961.
With GUUCCGUUGGCGUAAAGGUGGCGCGUCUCCCUCUUAAGGAGAAAACUGCGGGUUCGAGUCACGUACCGAACG [U16A A20G A21G C34U G44A C61A G67C] the yeast fitness was at most 0.5.
GUUCCGUUGGCGUAAAGGUGACGCGUUUCCCUCCUAAGGACAAGACUGCGGGUUCGAGUCCCAUACGGAACG [U16A A20G C27U G41C G63A] gave a yeast fitness of at most 0.5.
With GUUCCGUUGGCGUAAAGGUGACGCGUCUCCCUCCUAAGGAGAAGACUGCGGGUUCGAGUCCAGUACGGAACG [U16A A20G C62A] the yeast fitness was 0.546.
Variant GUUCCGUUGGCGUAAAGGUUACGCGUCUCCCUCCUAAGGAGAAGACUGCGGGUUCGAGUCCCGUACGGAACG [U16A A20U] has a yeast fitness of 0.855.
Variant GUUCCGUUGGCGUAAAGGUUACGGGUCUCCCUGCUAAGGAGAAGACUGCGGGUUCGAGUCCCGUGAGGAACG [U16A A20U C24G C33G A65G C66A] has a yeast fitness of at most 0.5.
GUUCCGUUGGCGUAAAGGUUACGGGUCUCCCUGCUAAGGAGAAGACUGCGGGUUCGAGUCACGUACCGAACG [U16A A20U C24G C33G C61A G67C] gave a yeast fitness of 0.561.
Work on GUUCCGUUGGCGUAAAGGUUACGCGUCUCCCUCCUAAGGAGAAGAAUGCGGGUUCGAGUCCCGUACGGAACG [U16A A20U C46A] yielded a yeast fitness of at most 0.5.
Work on GUUCCGUUGGCGUAAAGGUUACGCGUCUCCCUCCUAAGGAGAAGACUGCAGGUUCGAGUCCCGUACGGAACG [U16A A20U G50A] yielded a yeast fitness of 0.513.
Variant GUUCCGUUGGCGUAAAGGUACCGCGUCUCCCUCCUAAGGAGAAGACUGCGGGUUCGAGUCCCGUACGGAACG [U16A A21C] has a yeast fitness of 0.686.
GUUCCGUUGGCGUAAAGGUACCGCGUCUCCCUCCUGAGGAGAAAACUGCGGGUUCGAGACCCGUACGGAACG [U16A A21C A36G G44A U59A] gave a yeast fitness of at most 0.5.
Work on GUUCCGUUGGCGUAAAGGUACCGCGUCUCCCUCCUACGGAGAAGACUGCGGGUUCGAGUCCCGUACGAAACG [U16A A21C A37C G68A] yielded a yeast fitness of 0.551.
GUUCCGUUGGCGUAAAGGUACCGCGUCUUCCUCCUAAGGAGAAGACUGCGGGUUCGAGUCCCGUACGGAACG [U16A A21C C29U] showed a yeast fitness of at most 0.5.
With GUUCCGUUGGCGUAAAGGUACCGCGUCUCCCUCAUACGGAGAAGACUGCGGGUUCGAGUCCCGUACGAAACG [U16A A21C C34A A37C G68A] the yeast fitness was at most 0.5.
For GUUCCGUUGGCGUAAAGGUACCGCGUCUCCCUCCUAAGGAGAAAACUGCGGGUUCGAGACCCGUACGGAACG [U16A A21C G44A U59A], the yeast fitness was 0.847.
With GUUCCGUUGGCGUAAAGGUACCGCGUCUCCCUCCUAAGGAGAAGACUGCGGGUUCGAAUCCCGUACGGAACG [U16A A21C G58A] the yeast fitness was at most 0.5.
For GUUCCGUUGGCGUAAAGGUAGCGCGUGUCCCUCCUAAGGAGAAGACUGCGGGUUCGGGUCCCGUACGGAACG [U16A A21G C27G A57G], the yeast fitness was at most 0.5.
GUUCCGUUGGCGUAAAGGUAGCGCGUCUCCUUCGUAAGGAGAAGCCUGCGGGUUCGAGUCCCGUAGGGAACG [U16A A21G C31U C34G A45C C66G] gave a yeast fitness of at most 0.5.
Variant GUUCCGUUGGCGUAAAGGUAGCGCGUCUCCCUCUUAAGGAGAAGACUGCGGGUUCGAGUCCCGUACCGAACG [U16A A21G C34U G67C] has a yeast fitness of at most 0.5.
In the case of GUUCCGUUGGCGUAAAGGUAUCGCGUCUCCCUCCUAAGGAGAAGCCUGCGGGUUCGAGUCCCGUACGGAACG [U16A A21U A45C], the yeast fitness is reported as at most 0.5.
For GUUCCGUUGGCGUAAAGGUAUCGAGUCUCCCUCCUAAGGAGAAGACUGCGGGUUCGAGUCCCGUACGGAACG [U16A A21U C24A], the yeast fitness was at most 0.5.
With GUUCCGUUGGCGUAAAGGUAUCGCGUUUCCCUCCUAAGGUGAAGACUGCGGGUUCGAGUCCCGUUCGGACCG [U16A A21U C27U A40U A65U A70C] the yeast fitness was at most 0.5.
With GUUCCGUUGGCGUAAAGGUAUCGCGUUUCCCUCCUAAGGUGAAGACUGCGGGUUCGAGUCCCGUAAGGAACG [U16A A21U C27U A40U C66A] the yeast fitness was at most 0.5.
GUUCCGUUGGCGUAAAGGUAUCGCGUCUCCCUCCUAAGGAGAAGAUUGCGGGUUCGAGUCGCGUACGGAACG [U16A A21U C46U C61G] showed a yeast fitness of at most 0.5.
In the case of GUUCCGUUGGCGUAAAGGUAACGCGUCUCCCUCCUCGGGAGAAGACUGCGGGUUCCAGUCCCGUACGGAACG [U16A A36C A37G G56C], the yeast fitness is reported as at most 0.5.
